As a reminder, the ED50 is the dose at which the effect has come halfway, by size or by number of responders.

Calls of active or inactive are those of the source. The rule behind the calls is not given here.

For test [1], the species on record is Mus musculus. Put plainly: Stimulation of prostanoid receptor-mediated cAMP-[14C] production in Charles River CD-1 mouse ovary at 25 ug/ml preincubated with adenine-8-[14C] for 1 hr followed by compound addition measured after 30 mins in presence of theophylline relative to control. Type of test: tissue-based. The note with it: Female gonad. An outline of the steps: (§1)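 Ovaries from virgin female mice over 70 days old, denuded of fat; three ovaries (15-25 mg) per flask in aerated Krebs-Ringer phosphate pH 7.2 with 1 μCi adenine-8-¹⁴C, 1 h at 37 °C with shaking. Theophylline and compound (in Me₂SO) added, then 30 min at 37 °C. Stopped with TCA, tissue homogenized, ¹⁴C-cAMP isolated. Fold increase = treated/untreated cAMP; 2-3-fold taken as significant.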

Test [2] deals with Cavia porcellus. Put plainly: Antithrombotic activity in po dosed guinea pig assessed as inhibition of collagen-induced platelet aggregation. It counts as functional.
The species entered for test [3] is Mus musculus. Put plainly: Stimulation of prostanoid receptor-mediated cAMP-[14C] production in Charles River CD-1 mouse ovary at 1 ug/ml preincubated with adenine-8-[14C] for 1 hr followed by compound addition measured after 30 mins in presence of theophylline relative to control. Type of test: tissue-based. To be noted: Female gonad. An outline of the steps: as §1

Test [4] is filed under the species Mus musculus. Put plainly: Stimulation of prostanoid receptor-mediated cAMP-[14C] production in Charles River CD-1 mouse ovary at 0.1 ug/ml preincubated with adenine-8-[14C] for 1 hr followed by compound addition measured after 30 mins in presence of theophylline relative to control. It counts as tissue-based. The note with it: Female gonad. An outline of the steps: as §1

For test [5], the species on record is Mus musculus. Kind of test: Stimulation of prostanoid receptor-mediated cAMP-[14C] production in Charles River CD-1 mouse ovary at 100 ug/ml preincubated with adenine-8-[14C] for 1 hr followed by compound addition measured after 30 mins in presence of theophylline relative to control. It counts as tissue-based. To be noted: Female gonad. The method, boiled down: as §1

Test [6] is filed under the species Mus musculus. Put plainly: Stimulation of prostanoid receptor-mediated cAMP-[14C] production in Charles River CD-1 mouse ovary at 10 ug/ml preincubated with adenine-8-[14C] for 1 hr followed by compound addition measured after 30 mins in presence of theophylline relative to control. Type of test: tissue-based. To be noted: Female gonad. The method, boiled down:
as §1

The species entered for a further test is Bos taurus. Put plainly: Inhibition of cAMP phosphodiesterase in beef heart using cAMP as substrate at 100 ug/ml. The method, boiled down:
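Beef heart cAMP phosphodiesterase tested against 0.4 mM cAMP substrate.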

Test [7] has as its system Cavia porcellus. Put plainly: Antithrombotic activity in ip dosed guinea pig assessed as inhibition of collagen-induced platelet aggregation. Type of test: functional.
The species named for test [8] is Mus musculus. Kind of test: Stimulation of prostanoid receptor-mediated cAMP-[14C] production in Charles River CD-1 mouse ovary at 0.01 ug/ml preincubated with adenine-8-[14C] for 1 hr followed by compound addition measured after 30 mins in presence of theophylline relative to control. Type of test: tissue-based. To be noted: Female gonad. An outline of the steps: as §1

The species named for test [9] is Mus musculus. Put plainly: Stimulation of prostanoid receptor-mediated cAMP-[14C] production in Charles River CD-1 mouse ovary at 0.05 ug/ml preincubated with adenine-8-[14C] for 1 hr followed by compound addition measured after 30 mins in presence of theophylline relative to control. It counts as tissue-based. The note with it: Female gonad. The method, boiled down: as §1

`CCCCC[C@H](O)CCCN(CCCCCCC(=O)O)S(C)(=O)=O`: the fold change (FC) worked out at 55 in the test listed under Mus musculus [1]; 8 in the test listed under Mus musculus [3]; 1 in the test filed under Mus musculus [4]; 68 in the test filed under Mus musculus [5]; 54 in the test listed under Mus musculus [6]. Also, in the test with Cavia porcellus [2], the median effective dose (ED50) came to 5 mg/kg.
On to `CCCCC[C@@H](O)CCCN(CCCCCCC(=O)O)S(C)(=O)=O`, for which the results for the fold change (FC) in the test listed under Mus musculus [1], in the test listed under Mus musculus [5] and in the test listed under Mus musculus [6] were 25, 45 and 23, respectively. Also, the ED50 in the test on Cavia porcellus [2] was 8.2 mg/kg.
Take `CCCCCCCCCN(CCCCCCC(=O)O)S(C)(=O)=O`: the fold change (FC) in the test filed under Mus musculus [1] was found to be 14; in the test listed under Mus musculus [5], 15; in the test listed under Mus musculus [6] it was 13.
On to `CCCCC[C@H](O)CCC1CCC(=O)[C@@H]1CCCCCCC(=O)O` (some centres undefined), for which the fold change (FC) in the test filed under Mus musculus [1] was determined as 26; in the test filed under Mus musculus [3], 10; in the test filed under Mus musculus [5] it was 19; in the test filed under Mus musculus [6], 25.
As to `CS(=O)(=O)N(CCCCCCC(=O)O)CCCC1(O)CCCCC1`, the fold change (FC) in the test filed under Mus musculus [1] was determined as 5; in the test listed under Mus musculus [5] it was 10; in the test filed under Mus musculus [6], 3.
On to `CCCCCC(O)CCCN(CCCCCCC(=O)O)S(C)(=O)=O` (racemic), for which the fold change (FC) was 56 in the test listed under Mus musculus [1], 61 in the test filed under Mus musculus [5] and 40 in the test filed under Mus musculus [6]. For the same compound, the inhibition entry in the test filed under Bos taurus was “inactive”. In addition, the ED50 in the test with Cavia porcellus [2] came out at 6 mg/kg.
For the compound `CCCCCC(O)/C=C/CN(C/C=C\CCCC(=O)O)S(C)(=O)=O` (racemic), the fold change (FC) in the test filed under Mus musculus [1] amounted to 19; in the test listed under Mus musculus [5], 27; in the test filed under Mus musculus [6], 11.
The corresponding values for `CCCCCC(O)C#CCN(CCCCCCC(=O)O)S(C)(=O)=O` (racemic) are 21, 36 and 21.
Turning to `CCCCCC(O)CCCC(CCCCCCC(=O)O)C(C)=O` (racemic), the fold change (FC) came to 14 in the test listed under Mus musculus [1]; 2 in the test filed under Mus musculus [3]; 1 in the test filed under Mus musculus [4]; 23 in the test listed under Mus musculus [5]; 11 in the test listed under Mus musculus [6].
For `CCCCCC(O)CCCN(C/C=C\CCCC(=O)O)S(C)(=O)=O` (racemic), the fold change (FC) in the test filed under Mus musculus [1] was 18; in the test filed under Mus musculus [5] it was 37; in the test listed under Mus musculus [6], 16.
The corresponding values for `CCCCCC(O)CCCN(CC#CCCCC(=O)O)S(C)(=O)=O` (racemic) are 30, 39 and 21.
The like results for `CCCCCC(O)CCCN(CCCCOCC(=O)O)S(C)(=O)=O` (racemic) were, in that order, 27, 38 and 24.
In the case of `CCCCC[C@H](O)/C=C/[C@H]1[C@H](O)CC(=O)[C@@H]1CCCCCCC(=O)O` [ALPROSTADIL], the fold change (FC) in the test filed under Mus musculus [1] turned out to be 62; in the test filed under Mus musculus [3], 54; in the test filed under Mus musculus [8] it was 8; in the test filed under Mus musculus [4] it was 29; in the test listed under Mus musculus [9], 25; in the test listed under Mus musculus [5], 62. Moreover, in the test listed under Mus musculus [6], the fold change (FC) is 60. The 50% effective dose (ED50) with Cavia porcellus [7] amounted to 0.02 mg/kg. Also, the result in the test on Cavia porcellus [2] was inactive.

For the origin of these results see ChEMBL document CHEMBL3272123, “11,12-secoprostaglandins. 4. 7-(N-alkylmethanesulfonamido) heptanoic acids” (1977).
